# Measured values from different studies.
# Protocols differ between the studies behind these lines.
# Target: Homeodomain-interacting protein kinase 3 (HIPK3, Homo sapiens, UniProt Q9H422)
SMILES,read-out,mode,technique,tested at,quantity,value
CNC(=O)Nc1ccc2c(c1)[C@@]1(CC2)OC(=O)N(CC(=O)N(Cc2ccc(F)cc2)[C@@H](C)C(F)(F)F)C1=O,cell-free assay,,competition with immobilised ligand,1 µM,remaining binding,90%
COc1cc(-c2cc(-c3ccc(N4CCNCC4)cc3)cnc2C)cc(OC)c1OC,enzyme activity,inhibitor,,1 µM,inhibition,2%
O=C(Nc1cccnn1)N1CC(C/C=C/c2cncc(Oc3ccc(C(F)(F)F)cn3)n2)C1,cell-free assay,,competition with immobilised ligand,1 µM,remaining binding,74%
CC/C(=N\NC(=O)NCc1cccc(O)c1)c1ccc(O)c(C)c1O,enzyme activity,inhibitor,,0.1 µM,inhibition,2.5%
O=C(O)c1ccc2c(c1)nc(Nc1ccc(Cl)cc1)c1ncncc12,enzyme activity,inhibitor,radiometric,1 µM,remaining activity,7%
NS(=O)(=O)c1cc(NC(=O)Cc2ccccc2)ccc1Oc1cccc(Cl)c1,cell-free assay,,competition with immobilised ligand,1 µM,remaining binding,84%
Cn1c(=O)n(-c2ccc(C(C)(C)C#N)cc2)c2c3cc(-c4cnc5ccccc5c4)ccc3ncc21,enzyme activity,inhibitor,,10 µM,remaining activity,102%
CCN(CC)CCNC(=O)c1c(C)[nH]c(/C=C2\C(=O)Nc3ccc(F)cc32)c1C,enzyme activity,inhibitor,,10 µM,inhibition,82%
N#Cc1cccc(Nc2nc3cc(C(=O)O)ccc3c3cncnc23)c1,enzyme activity,inhibitor,radiometric,1 µM,remaining activity,8%
CN1CC(Oc2cnc(C#N)cc2-c2ccn3nc(NC(=O)C4CC4)cc3c2)C1,enzyme activity,inhibitor,,1 µM,inhibition,-3%
O=C(O)c1ccc2c(c1)nc(Nc1ccc(Cl)cc1)c1ccncc12,enzyme activity,inhibitor,radiometric,1 µM,remaining activity,9%
Cc1ccc(Nc2nccc(N(C)c3ccc4c(C)n(C)nc4c3)n2)cc1S(N)(=O)=O,enzyme activity,inhibitor,,10 µM,inhibition,20%
O=C(O)c1ccc2c(c1)nc(NCc1ccccc1)c1ccncc12,enzyme activity,inhibitor,radiometric,1 µM,remaining activity,68%
FC(F)(F)Oc1cccc(-c2cnc3ccc(-c4ccncc4)nn23)c1,enzyme activity,inhibitor,radiometric,1 µM,activity vs control,44%
CO[C@H]1CC[C@H](CNc2ccc(S(=O)(=O)NC(=O)c3ccc(N4CCN(CC5=C(c6ccc(Cl)cc6)CC(C)(C)CC5)CC4)cc3Oc3cnc4[nH]ccc4c3)cc2[N+](=O)[O-])CC1,cell-free assay,,competition with immobilised ligand,1 µM,remaining binding,100%
O=C(O)c1ccc2c(c1)nc(Nc1cccc(F)c1)c1ccncc12,enzyme activity,inhibitor,radiometric,1 µM,remaining activity,10%
Cc1cc(NC(=O)c2cccc3cc(-c4cccc5[nH]nc(N)c45)ccc23)ccc1F,enzyme activity,inhibitor,,0.1 µM,activity vs control,92%
COc1cc2ncnc(Nc3ccc(Oc4ccccc4)c(C)c3C)c2cc1OC,enzyme activity,inhibitor,,1 µM,inhibition,1%
COc1cc2nccc(Oc3ccc(NC(=O)c4c5n(n(-c6ccc(F)cc6)c4=O)CCCC5)cc3)c2cc1OC,enzyme activity,inhibitor,,0.1 µM,inhibition,-8%
N#Cc1ccc(Nc2ccc3[nH]c(=O)[nH]c3c2)c(Cl)c1,cell-free assay,,competition with immobilised ligand,1 µM,remaining binding,94%
O=C(O)c1ccc2c(c1)nc(Nc1ccccc1)c1ncncc12,enzyme activity,inhibitor,radiometric,1 µM,remaining activity,13%
Nc1ncnc2occ(-c3ccc(NC(=O)Nc4cc(C(F)(F)F)ccc4F)cc3)c12,cell-free assay,inhibitor,,20 µM,remaining signal,0.7%
C#Cc1cccc(Nc2ncnc3cc(OCCOC)c(OCCOC)cc23)c1,cell-free assay,,,0.5 µM,remaining signal,102%
CCc1ccccc1C(=O)Nc1n[nH]c2c(C)c(F)c(C3C(C#N)=C(C)N(C)C(C)=C3C#N)cc12,cell-free assay,,competition with immobilised ligand,1 µM,remaining binding,100%
COc1cccc(CCNc2nc3cc(C(=O)O)ccc3c3cnccc23)c1,enzyme activity,inhibitor,radiometric,1 µM,remaining activity,21%
CNC(=O)c1cc(Oc2ccc(NC(=O)Nc3ccc(Cl)c(C(F)(F)F)c3)cc2)ccn1,cell-free assay,,,0.5 µM,remaining signal,85.7%
COc1ccc2c(O[C@@H]3C[C@H]4C(=O)N[C@]5(C(=O)O)CC5/C=C\CCCCC[C@H](NC(=O)OC5CCCC5)C(=O)N4C3)cc(-c3csc(NC(=O)C(C)C)n3)nc2c1C (stereo partly drawn),cell-free assay,,competition with immobilised ligand,1 µM,remaining binding,83%
COc1cc2ncnc(Nc3ccc(F)c(Cl)c3)c2cc1OCCCN1CCOCC1,cell-free assay,,,0.5 µM,remaining signal,103%
CC(C)CC(=O)N1CCc2nc(-c3ccc(Br)cc3)nc(N(C)Cc3ccccc3)c2C1,cell-free assay,,competition with immobilised ligand,0.1 µM,remaining binding,100%
O=C(O)c1ccc2c(c1)nc(NCCc1cccc(F)c1)c1ccncc12,enzyme activity,inhibitor,radiometric,1 µM,remaining activity,8%
